Consider 19 compounds from ChEMBL document CHEMBL4033639, “Synthesis, biochemical evaluation, and molecular modeling studies of aryl and arylalkyl di-n-butyl phosphates, effective butyrylcholinesterase inhibitors” (Bioorg Med Chem, 2017).

By Ki is commonly meant the equilibrium dissociation constant of an inhibitor or competing ligand from its target. A higher Ki goes with weaker binding.

The target in one assay is Cholinesterase (Equus caballus, UniProt P81908). Description: Inhibition of horse serum BChE using butyrylthiocholine as substrate by spectrophotometry. An outline of the steps:
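Initial rates monitored continuously at 412 nm (ε 14,150 M-1 cm-1), background from no-enzyme reaction. KI from dependence of observed rate constant on inhibitor concentration (typically twelve); at least three determinations averaged.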

The target in assay [1] is Cholinesterase (Equus caballus) (UniProt P81908). Description: Inhibition of horse serum BChE at 500 uM using butyrylthiocholine as substrate by spectrophotometry relative to control. An outline of the steps: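 Ellman method at 25 °C: 100 mM sodium phosphate pH 7.5, 1 mM MgCl2, 0.2 mM DTNB, BSA, 100 µM butyrylthiocholine, 2% methanol. Inhibitor 500 µM final; reaction started with equine serum BChE (10 nM final); initial rates at 412 nm. Rate divided by 2% methanol no-inhibitor control; at least three determinations with independently prepared inhibitor solutions, averaged.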

The target is the same in assay [2]. Description: Reversible inhibition of horse serum BChE at Ki using 25 mM of butyrylthiocholine as substrate preincubated for 1 min followed by substrate addition by spectrophotometry relative to control.
Assay [3] concerns the target Acetylcholinesterase (Electrophorus electricus) (UniProt O42275). Description: Inhibition of electric eel AChE at 500 uM using acetylthiocholine as substrate by spectrophotometry relative to control. An outline of the steps: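 Ellman method at 25 °C: 100 mM sodium phosphate pH 7.5, 1 mM MgCl2, 0.2 mM DTNB, BSA, 100 µM acetylthiocholine, 2% methanol. Inhibitor 500 µM final; reaction started with AChE (10 nM final); initial rates monitored at 412 nm. Rate divided by 2% methanol no-inhibitor control; at least three determinations with independently prepared inhibitor solutions, averaged.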

The species entered for the next assay is Bos taurus. Put plainly: Inhibition of bovine pancreas alpha-chymotrypsin using N-benzoyl-l-tyrosine ethyl ester as substrate by spectrophotometry relative to control. An outline of the steps:
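Enzyme (fresh 5 units/mL stock in ice-cold 1 mM HCl) added to start; initial rates read continuously at 256 nm, no-enzyme background subtracted. Rate with compound divided by control rate; at least two determinations with independently prepared inhibitor solutions, averaged.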

Cholinesterase, sequence (P81908 whole entry): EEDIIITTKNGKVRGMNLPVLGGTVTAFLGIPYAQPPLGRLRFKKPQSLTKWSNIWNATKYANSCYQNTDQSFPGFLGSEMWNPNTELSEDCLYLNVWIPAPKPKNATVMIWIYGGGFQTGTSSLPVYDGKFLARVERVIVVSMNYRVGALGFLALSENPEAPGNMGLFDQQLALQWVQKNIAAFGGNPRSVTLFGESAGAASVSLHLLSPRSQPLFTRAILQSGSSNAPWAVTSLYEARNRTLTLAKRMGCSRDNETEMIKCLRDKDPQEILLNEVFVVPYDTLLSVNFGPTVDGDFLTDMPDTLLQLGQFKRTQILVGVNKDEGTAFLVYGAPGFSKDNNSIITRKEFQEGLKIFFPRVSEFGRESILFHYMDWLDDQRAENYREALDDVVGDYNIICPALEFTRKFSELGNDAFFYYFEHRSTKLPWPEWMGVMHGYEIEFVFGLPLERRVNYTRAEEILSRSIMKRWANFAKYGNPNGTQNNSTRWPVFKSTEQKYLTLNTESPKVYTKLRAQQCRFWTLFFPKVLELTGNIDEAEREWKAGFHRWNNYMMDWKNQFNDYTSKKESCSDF
Cholinesterase (Equus caballus), sequence (P81908 whole entry): as above
Acetylcholinesterase (Electrophorus electricus), sequence (O42275 24-633 limits assumed): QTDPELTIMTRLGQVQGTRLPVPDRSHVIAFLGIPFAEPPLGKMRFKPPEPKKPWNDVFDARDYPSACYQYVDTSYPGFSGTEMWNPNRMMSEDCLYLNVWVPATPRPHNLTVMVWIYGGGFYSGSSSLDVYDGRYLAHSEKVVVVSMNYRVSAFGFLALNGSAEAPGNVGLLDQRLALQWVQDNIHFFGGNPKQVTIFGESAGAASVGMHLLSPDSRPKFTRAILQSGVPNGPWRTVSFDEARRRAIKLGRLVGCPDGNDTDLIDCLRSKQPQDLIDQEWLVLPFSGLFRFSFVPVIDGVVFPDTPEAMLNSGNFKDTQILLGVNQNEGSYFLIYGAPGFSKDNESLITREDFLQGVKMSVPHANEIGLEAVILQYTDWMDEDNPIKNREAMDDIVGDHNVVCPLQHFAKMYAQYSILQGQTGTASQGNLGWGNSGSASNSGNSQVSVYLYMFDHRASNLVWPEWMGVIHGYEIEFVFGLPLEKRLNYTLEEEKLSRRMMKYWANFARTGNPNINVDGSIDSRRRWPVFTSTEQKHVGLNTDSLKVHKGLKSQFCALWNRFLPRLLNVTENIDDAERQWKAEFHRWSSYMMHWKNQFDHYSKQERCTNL

On Cholinesterase, `CCCCOP(=O)(OCCCC)OCc1ccc(C)cc1` yielded an inhibition constant Ki of 14 µM. In addition, the fold change (FC) in assay [1] came to 0.04; in assay [2] it was 0.92; in assay [3] it was 0.87; in the assay filed under Bos taurus it was 0.92.

Take `CCOP(=O)(OCC)Oc1cc(C)cc(C)c1`: at Cholinesterase, the inhibition constant (Ki) was determined as 583 µM.

Consider `CCCCOP(=O)(OCCCC)OCc1ccccc1C`, for which the affinity on Cholinesterase, expressed as Ki, was 72 µM. The fold change (FC) in assay [1] amounted to 0.04; in assay [2], 0.95; in assay [3], 0.98; in the assay filed under Bos taurus, 0.94.

For `CCCCOP(=O)(OCCCC)Oc1ccc(C)cc1`, the Ki on Cholinesterase turned out to be 8 µM. Moreover, the fold change (FC) came to 0.02 in assay [1], 0.94 in assay [2], 0.89 in assay [3] and 0.96 in the assay listed under Bos taurus.

In the case of `CCCCOP(=O)(OCCCC)Oc1ccc(C)c(C)c1`, the Ki at Cholinesterase stood at 9 µM. In addition, the fold change (FC) was 0.04 in assay [1], 0.93 in assay [2], 1.04 in assay [3] and 0.94 in the assay filed under Bos taurus.

Regarding `CCCCOP(=O)(OCCCC)Oc1ccccc1`, the Ki on Cholinesterase lay in the range of 45 to 80 µM.

Consider `CCCCCOP(=O)(OCCCCC)Oc1ccccc1`, for which, at Cholinesterase, the affinity, expressed as Ki, was 6 µM.

In turn, `CCOP(=O)(OCC)Oc1ccccc1` [PHOSPHORIC ACID DIETHYL ESTER PHENYL ESTER] had a Ki on Cholinesterase of 1590 µM.

For `CCCCOP(=O)(OCCCC)Oc1cccc2ccccc12`, the Ki at Cholinesterase is 22 µM. Further, the fold change (FC) in assay [1] was found to be 0.21; in assay [2], 0.71; in assay [3], 1.07; in the assay filed under Bos taurus it was 0.93.

At Cholinesterase, `CCCCOP(=O)(OCCCC)OCc1ccccc1` came in with a Ki of 2 µM. In addition, the fold change (FC) was 0.01 in assay [1], 0.92 in assay [2], 1 in assay [3] and 0.97 in the assay filed under Bos taurus.

In turn, `CCCCOP(=O)(OCCCC)OCCc1ccccc1` had a Ki at Cholinesterase of 53 µM. For the same compound, the fold change (FC) was found to be 0.11 in assay [1], 0.97 in assay [2], 1.02 in assay [3] and 0.89 in the assay filed under Bos taurus.

As to `CCCCOP(=O)(OCCCC)Oc1ccc2ccccc2c1`, on Cholinesterase, the Ki was determined as 1.9 µM. For the same compound, the fold change (FC) stood at 0.01 in assay [1], 0.8 in assay [2], 1.05 in assay [3] and 0.76 in the assay listed under Bos taurus.

Regarding `CCOP(=O)(OCC)Oc1ccc2ccccc2c1`, the Ki at Cholinesterase was found to be 147 µM.

As to `CCCOP(=O)(OCCC)Oc1ccccc1`, at Cholinesterase, the Ki lay in the range of 45 to 80 µM.

Regarding `CCCCOP(=O)(OCCCC)OCc1cccc(C)c1`, at Cholinesterase, the Ki was 24 µM. Further, the fold change (FC) in assay [1] worked out at 0.12; in assay [2], 0.95; in assay [3], 0.86; in the assay listed under Bos taurus it was 0.94.

In the case of `CCCCOP(=O)(OCCCC)Oc1ccccc1C`, the affinity at Cholinesterase, expressed as Ki, was 50 µM. Moreover, the fold change (FC) came to 0.27 in assay [1], 0.91 in assay [2], 0.99 in assay [3] and 0.92 in the assay filed under Bos taurus.

Consider `CCCCOP(=O)(OCCCC)Oc1cc(C)cc(C)c1`, for which the affinity on Cholinesterase, expressed as Ki, was 1 µM. Further, the fold change (FC) was 0.01 in assay [1], 0.83 in assay [2], 1 in assay [3] and 0.95 in the assay filed under Bos taurus.

For the compound `CCCCOP(=O)(OCCCC)Oc1cc(C)c(C)c(C)c1`, the Ki at Cholinesterase was 11 µM. Further, the fold change (FC) in assay [1] came out at 0.09; in assay [2], 0.88; in assay [3] it was 1.09; in the assay filed under Bos taurus, 0.84.

As for `CCCCOP(=O)(OCCCC)Oc1cccc(C)c1`, the affinity on Cholinesterase corresponds to a Ki of 16 µM. For the same compound, the fold change (FC) in assay [1] was found to be 0.15; in assay [2], 0.94; in assay [3], 0.99; in the assay filed under Bos taurus, 0.89.
